Among the data in the RNAGym collection of RNA variant scans (doi:10.1126/science.aae0568) are yeast fitness values, retold here.

To fix the notation:
B1: tRNA (parent)
chain: GUUCCGUUGGCGUAAUGGUAACGCGUCUCCCUCCUAAGGAGAAGACUGCGGGUUCGAGUCCCGUACGGAACG

Variants at the floor of the assay were thinned out.

The variants in this data set derive from B1. As to the kind of experiment: yeast fitness relative to wild type (ratio to wild type); higher = fitter; tRNA-Arg(CCU), competitive growth, 37 C, YPD. In outline: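 Variants of the tRNA-Arg(CCU) gene, chemically synthesised with a 3% per-site mutation rate at 69 sites, were placed at the native genomic locus in Saccharomyces cerevisiae. The pooled strains were competed in YPD at 37°C for 24 hours in six parallel replicates. Gene amplicons from the start population and from each end population were read by 100-nucleotide paired-end sequencing. Darwinian fitness relative to wild type came from changes in genotype frequencies; genotypes needed ≥ 100 starting reads, and estimates < 0.5 were set to 0.5.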
With G23U, the yeast fitness is 0.779.

As to U16A G44C, the yeast fitness came to 0.751.

Consider G56A A65G C66U G68A, for which the yeast fitness is 0.609.

As to C5U C24U G38C G44C, the yeast fitness was not above 0.5.

In the case of U8A C24U A40U A42C A45U C49U, the yeast fitness is not above 0.5.

Take U54C A70G: the yeast fitness was found to be 0.973.

With A15G G44C A65C, the yeast fitness was not above 0.5.

In the case of C11U C29U C55U, the yeast fitness is not above 0.5.

As for U32A G58C, the yeast fitness was 0.651.

Turning to U7G A20C G41A G50A C60U C66G, the yeast fitness is not above 0.5.

Consider G48A G51A, for which the yeast fitness is 1.04.

C24G A36G A45G A65U: the yeast fitness is not above 0.5.

Regarding A42C A69G, the yeast fitness is 0.97.

As for U13C U28A C62U C66A, the yeast fitness was not above 0.5.

For the variant C46U C62A, the yeast fitness was 0.684.

On to U7C C27U C33G C34G G44A G50A G52A, for which the yeast fitness was not above 0.5.

For the variant G18A C24U U47G, the yeast fitness was not above 0.5.

Regarding A20U C34G, the yeast fitness came to 0.68.

As to C4U U7A A36G, the yeast fitness is not above 0.5.

As for C33U G44C, the yeast fitness worked out at 0.601.

For the variant U3C G10A C22A C24G, the yeast fitness was not above 0.5.

Turning to C5A C11G G25A C61A, the yeast fitness is not above 0.5.

Consider C29A C31A A40U C49U, for which the yeast fitness was not above 0.5.

Turning to G6A C46G U64A, the yeast fitness worked out at 0.667.

Consider C4A U7A A20U C27G C29U C62G, for which the yeast fitness was found to be 0.549.

For the variant G6A G9U, the yeast fitness worked out at 0.774.

As to A15G G50A G58C C66U, the yeast fitness is not above 0.5.

Take U16A C24U C34A: the yeast fitness was determined as 0.656.

As for C29G C55A, the yeast fitness worked out at 0.577.

On to A45C C46A C62A, for which the yeast fitness stood at 0.603.

With C24U C29A U32A C46G A70C, the yeast fitness is not above 0.5.

In the case of A20C G23A C55G C60A, the yeast fitness was found to be 0.561.

Consider G17C G41A G56C, for which the yeast fitness worked out at 0.619.

As for C31U G68A, the yeast fitness turned out to be 0.883.

For U8C A15C C27U A45C, the yeast fitness is not above 0.5.

A14U C34G: the yeast fitness is not above 0.5.

As to A15C A20G G51A C55G, the yeast fitness is 0.532.

As for A36U A40G U53A, the yeast fitness is 0.627.

Turning to C4U C29A G52C C55G U59G, the yeast fitness turned out to be 0.656.

Take C22U C27G U28G U32G A45G: the yeast fitness was not above 0.5.

For the variant U26G U47C G51A, the yeast fitness turned out to be 0.559.

As for A20G G23C C31G G50A, the yeast fitness was not above 0.5.

As for C5A G23C U32G A69U, the yeast fitness is not above 0.5.

Turning to C34U C49A G56C C62A A65C, the yeast fitness was 0.519.

For the variant U26G C46G, the yeast fitness amounted to 0.807.

On to C46U G56C A69U, for which the yeast fitness came to 0.54.

Turning to U35C A43U, the yeast fitness stood at 0.971.

Turning to C5A C27U A69U, the yeast fitness turned out to be 0.711.

In the case of C24G G38C C62A, the yeast fitness was 0.852.

Consider A20U A36C C60A, for which the yeast fitness is not above 0.5.

Regarding G44C C60A C66U, the yeast fitness is not above 0.5.

Consider A40U A43C G52A, for which the yeast fitness was determined as 0.667.

For the variant C5G C24G G50A C60U A69U, the yeast fitness is not above 0.5.

Regarding G38C A45C A57C A70U, the yeast fitness was not above 0.5.

Regarding U3A A14C A37C U47A, the yeast fitness was not above 0.5.

Consider C5G G10C G52A U54A C60G, for which the yeast fitness is 0.629.

Take U13A A14C C22A C31A A37G C55U A57G: the yeast fitness is not above 0.5.

Turning to U13G C30U U32C, the yeast fitness was 0.686.

In the case of C29A C31G C49A C55G, the yeast fitness was found to be 0.549.

Consider C34U G48A C49G, for which the yeast fitness was 0.563.

Take G48C C62U: the yeast fitness amounted to 0.899.

Turning to U13C G48C A65G, the yeast fitness amounted to 0.655.

Consider C27U G38C A69U, for which the yeast fitness is not above 0.5.

As for U3C G23C, the yeast fitness came out at 0.695.

On to A20C C34G G67U A69G, for which the yeast fitness was not above 0.5.

Regarding U13A C34G A45C A57C, the yeast fitness is not above 0.5.

Take U7C A42U A43G: the yeast fitness was found to be 0.53.

C24G C31G G50A G68C: the yeast fitness was not above 0.5.

Regarding C4U G44U, the yeast fitness came to 0.757.

In the case of U19C U28C C46U, the yeast fitness worked out at 0.712.

In the case of C5U U16C C55A, the yeast fitness was 0.627.

C4G C31U A57U: the yeast fitness was 0.665.

In the case of C5A G63U, the yeast fitness is 0.722.

On to C24G U59G A65U, for which the yeast fitness was 0.659.

Regarding G17C A57G, the yeast fitness came out at 0.68.

C5A G23C G41C G50C: the yeast fitness was not above 0.5.

For the variant C27G G39A C46U, the yeast fitness was found to be 0.74.

In the case of U2G U7G U16C C34U U54C A65U, the yeast fitness is not above 0.5.

As for C34A G41C, the yeast fitness is 0.757.

In the case of U7G G23C C30G A36U C61U A65U, the yeast fitness worked out at 0.527.

Take A20G U26A A70U: the yeast fitness turned out to be 0.717.

With U8A U19C A21C C66U, the yeast fitness is not above 0.5.

Regarding U3A U26G C66U, the yeast fitness is not above 0.5.

For C5G C30A A36G A45C A69U, the yeast fitness is not above 0.5.

Take U8A U13C C66U: the yeast fitness came out at 0.607.

As for G25A U32A U53A, the yeast fitness is not above 0.5.

As to A14C C30U G41C A69U, the yeast fitness was not above 0.5.

On to U3A G12C, for which the yeast fitness was 0.635.

On to U35A C66G, for which the yeast fitness is 0.599.

For C30U C55A C62U, the yeast fitness is not above 0.5.

For A21C C27U C33U, the yeast fitness was determined as 0.544.

Regarding U26C U28A, the yeast fitness worked out at 0.727.

Regarding C27U A45C G48A A57U G68C, the yeast fitness turned out to be 0.562.

C22A C27G A43U C60A: the yeast fitness came out at 0.557.

As to U2A C11U G23A C29G, the yeast fitness is 0.527.

G10C U35G A43C U47C C55U C62U A69C: the yeast fitness is not above 0.5.

As for C29U C30U G63A, the yeast fitness worked out at 0.514.

For U32C A40U A69C, the yeast fitness worked out at 0.747.

Consider C27A C46U G67A, for which the yeast fitness was 0.699.

In the case of U16C G25A U28C G52C, the yeast fitness was not above 0.5.

With A21U A36G C49A G63A, the yeast fitness is not above 0.5.

For C29A A45C C46U G51A G56A, the yeast fitness was not above 0.5.

On to U32G C33A U47A C62U C66G, for which the yeast fitness is not above 0.5.

For U2C C11G A37G G51C A57G, the yeast fitness was determined as 0.632.

A21C C24G U32A A42C A65U: the yeast fitness was 0.543.

For U3C C30G A43C, the yeast fitness amounted to 0.548.

Consider U7A A20G A40U, for which the yeast fitness is not above 0.5.

For A20C C24G C27A G51C C61U, the yeast fitness stood at 0.586.

In the case of G52C A65U G67C, the yeast fitness is not above 0.5.

As for C27U G38A G68C, the yeast fitness is not above 0.5.

With C4U C11A G67U, the yeast fitness is not above 0.5.

C34U C62G C66G G67U: the yeast fitness was not above 0.5.

With G41A A70C, the yeast fitness came out at 0.901.

As for C46G C66U, the yeast fitness was 0.928.

Take G6A C34G U59A: the yeast fitness was determined as 0.547.

For the variant U2C C11A C22G G41A A43C G51C C66U G67C, the yeast fitness is not above 0.5.

With U13A A15G C27U A57G, the yeast fitness is not above 0.5.

With C29A U32C A42U A69U, the yeast fitness is not above 0.5.

As to A14G C24G, the yeast fitness came out at 0.597.

C5G A15U A20U A40C G67A: the yeast fitness is 0.538.

On to C30A G41A U47C, for which the yeast fitness came out at 0.559.

For the variant G18A C24G G38C, the yeast fitness is 0.724.

On to U3C G6C U7G C24G C27A U28A G41A, for which the yeast fitness was 0.618.

Consider G38C C46A U59C G68A, for which the yeast fitness was not above 0.5.

Take U8A U28A C66U: the yeast fitness was not above 0.5.

For C11G C24U U28C C66G, the yeast fitness is not above 0.5.

In the case of A14U U19A C24G U54A, the yeast fitness was not above 0.5.

A20C C34U G52A G68A: the yeast fitness is not above 0.5.

As for G18C G48A U53G, the yeast fitness was not above 0.5.

Consider U8A A43C G44C, for which the yeast fitness is not above 0.5.

With C5G C22A G25A A37U, the yeast fitness amounted to 0.596.

U3A C27G C31U C33U A42C A70U: the yeast fitness is not above 0.5.

Take G18U U32C A45G A57G: the yeast fitness was not above 0.5.

For A14U A69U, the yeast fitness was found to be 0.702.

Consider C4U G67C, for which the yeast fitness worked out at 0.829.

Consider A37G G50A, for which the yeast fitness came to 0.842.

For the variant A42U A43U A57G, the yeast fitness worked out at 0.534.

As for C29A U35A G56A, the yeast fitness was 0.741.

In the case of G6C G50A A69U, the yeast fitness was found to be 0.682.

For A37G C61U, the yeast fitness was 0.785.

On to G25A A45C U53C C55U G56C C61A C66U, for which the yeast fitness was 0.564.

Consider A14G G41A G44C C49U, for which the yeast fitness was not above 0.5.

For the variant U3G C24U C31U, the yeast fitness is 0.793.

Consider C4A C22G C29U, for which the yeast fitness was 0.556.

For the variant C4G C5G C30U C31U A45U, the yeast fitness is not above 0.5.

For G10A C66A G67C, the yeast fitness is not above 0.5.

In the case of U19C U32C, the yeast fitness amounted to 0.926.

In the case of C30U G52A, the yeast fitness turned out to be 0.785.

Regarding C11A G23C G39C C61A C62G A65U, the yeast fitness was not above 0.5.

For the variant C24G C31A C33U U35A A57G, the yeast fitness stood at 0.529.

In the case of A15G G44C A57U, the yeast fitness is not above 0.5.

For G41A U53G U59A C62G, the yeast fitness is not above 0.5.

Consider G18A A40U A42U A65C, for which the yeast fitness is 0.534.

In the case of A40C C60A, the yeast fitness turned out to be 0.654.

For G9C C24U U26G C61G, the yeast fitness was 0.504.

Turning to A14U U28A G56C G67U, the yeast fitness is not above 0.5.

For the variant G25A C29A G38A, the yeast fitness was not above 0.5.

Regarding C29G G52C A57U, the yeast fitness is not above 0.5.

For the variant A15G G18A G48C C61A, the yeast fitness was not above 0.5.

With A21C C30A C62U A70U, the yeast fitness is not above 0.5.

Turning to A14G C31G A37U A57C A69U, the yeast fitness was not above 0.5.

For A21C C27G U28A C29U C34U, the yeast fitness was determined as 0.525.

Turning to C11A C22A C29G, the yeast fitness came out at 0.545.

With U7A C22G C30U A37G C55A, the yeast fitness was not above 0.5.

In the case of U2G C46A G56C, the yeast fitness was not above 0.5.

Take G9A C11A G38C A40C: the yeast fitness is not above 0.5.

Regarding G6C C11U C31G A36G, the yeast fitness came to 0.66.
